Values after ≈ are worked out from the molar mass of the structure shown.
Tests used:
Format in all cases: functional
[1] = tested on: Puccinia recondita; test: Antifungal activity against Puccinia recondita infected compound pre-treated wheat plant seedlings assessed as wheat leaf rust disease control efficacy at 20 ug/mL under greenhouse conditions
In short: (§1)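 Barley or wheat seedlings sprayed to runoff with compound in 1% Tween 20 containing water/DMSO (99:1); controls got Tween 20 with 1% DMSO; left 24 h before inoculation; greenhouse. Pots in randomized complete block, three replicates; infected leaf area averaged and converted to % control = 100×[(A−B)/A] versus Tween-only plants.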

[2] = tested on: Puccinia recondita; test: Antifungal activity against Puccinia recondita infected compound pre-treated wheat plant seedlings assessed as wheat leaf rust disease control efficacy at 50 ug/mL under greenhouse conditions; in short: as §1
[3] = tested on: Corticium; test: Antifungal activity against Corticium sasaki infected compound pre-treated rice plant seedlings through soil application of fungus assessed as rice sheath blight disease control efficacy at 50 ug/mL under greenhouse conditions
In short: (§2)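 Rice seedlings at fourth-leaf stage sprayed to runoff with compound in 1% Tween 20 (water/DMSO 99:1), left 24 h, then inoculated by adding 7-day-old C. sasaki cultures to soil. Greenhouse; three replicates, randomized complete block; % control = 100×[(A−B)/A] from infected sheath area relative to Tween 20/1% DMSO-treated plants.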

[4] = tested on: Corticium; test: Antifungal activity against Corticium sasaki infected compound pre-treated rice plant seedlings through soil application of fungus assessed as rice sheath blight disease control efficacy at 5 ug/mL under greenhouse conditions; in short: as §2
[5] = tested on: Phytophthora infestans; test: Antifungal activity against Phytophthora infestans infected compound pre-treated tomato plant seedlings assessed as tomato late blight disease control efficacy at 100 ug/mL measured after 2 days under greenhouse conditions
In short: (§3)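 Tomato seedlings at second-leaf stage sprayed to runoff with compound in 1% Tween 20 (water/DMSO 99:1), left 24 h, then sprayed with P. infestans zoospore suspension (5 × 10^4 sporangia/mL). Held 1 day at 20 C, 100% RH, then 2 days in growth chamber. Three replicates, randomized blocks; % control from infected area versus Tween 20/1% DMSO controls.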

[6] = tested on: Phytophthora infestans; test: Antifungal activity against Phytophthora infestans infected compound pre-treated tomato plant seedlings assessed as tomato late blight disease control efficacy at 50 ug/mL measured after 2 days under greenhouse conditions; in short: as §3
[7] = tested on: Botrytis cinerea; test: Antifungal activity against Botryotinia fuckeliana infected in compound pre-treated tomato plant seedlings assessed as tomato gray mold disease control efficacy at 50 ug/mL measured 3 days post fungus inoculation under greenhouse conditions
[8] = tested on: Botrytis cinerea; test: Antifungal activity against Botryotinia fuckeliana infected in compound pre-treated tomato plant seedlings assessed as tomato gray mold disease control efficacy at 5 ug/mL measured 3 days post fungus inoculation under greenhouse conditions
[9] = tested on: Clavispora lusitaniae; test: Antifungal activity against Clavispora lusitaniae ATCC 6258 after 48 to 72 hr by agar dilution method
[10] = tested on: Candida tropicalis; test: Antifungal activity against Candida tropicalis ATCC 13803 after 48 to 72 hr by agar dilution method
[11] = tested on: Blumeria hordei; test: Antifungal activity against Blumeria graminis f. sp. hordei infected compound pre-treated barley plant seedlings assessed as barley powdery mildew disease control efficacy at 11 ug/mL under greenhouse conditions
In short: (§4)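 Greenhouse protective assay. Seedlings were sprayed to runoff with compound in 1% Tween 20 containing 1% DMSO; controls got Tween 20 with 1% DMSO. Plants stood 24 h before pathogen inoculation. Infected leaf area was scored. Three replicates in randomized complete blocks; % control = 100 × (A−B)/A against the Tween-only control; means compared by LSD at P = 0.05.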

[12] = tested on: Corticium; test: Antifungal activity against Corticium sasaki infected compound pre-treated rice plant seedlings through soil application of fungus assessed as rice sheath blight disease control efficacy at 11 ug/mL under greenhouse conditions
In short: (§5)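 Rice seedlings were sprayed to runoff with compound in 1% Tween 20 containing 1% DMSO; controls got Tween 20 with 1% DMSO. After 24 h, fourth-leaf-stage plants were inoculated by adding 7-day-old C. sasaki cultures to the soil. Infected sheath area was scored. Three replicates in randomized complete blocks; % control = 100 × (A−B)/A against the Tween-only control.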

[13] = tested on: Pyricularia grisea; test: Antifungal activity against Magnaporthe grisea after 48 to 72 hr by agar dilution method
In short: (§6)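 Agar dilution: DMSO stock added to molten medium (potato dextrose agar, or V-8 juice agar) at 0.25–128 μg/mL, 2-fold series. Inoculum was 5 mm mycelial disks from actively growing colony margins pre-grown 3–7 days at 20–25 C. Plates incubated 20–25 C for 24–72 h. MIC = lowest concentration giving complete growth inhibition versus compound-free plate; three repeats.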

[14] = tested on: Alternaria kikuchiana; test: Antifungal activity against Alternaria kikuchiana after 48 to 72 hr by agar dilution method
In short: (§7)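 Agar dilution MIC on field-isolate phytopathogens. Compound in DMSO added to molten potato dextrose agar at 0.25-128 μg/mL (2-fold serial dilution). Inocula were 5 mm mycelial disks cut from actively growing colony margins after 3-7 days at 20-25 C. Plates were incubated at 20-25 C for 24-72 h. MIC is the lowest concentration giving complete growth inhibition versus a no-compound control. Run three times.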

[15] = tested on: Pyricularia grisea; test: Antifungal activity against Magnaporthe grisea infected compound pre-treated rice plant seedlings assessed as rice blast disease control efficacy at 33 ug/mL under greenhouse conditions
In short: (§8)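 Rice seedlings at third-leaf stage sprayed to runoff with compound in 1% Tween 20 (water/DMSO 99:1), left 24 h, then sprayed with M. grisea spores (5 × 10^5 spores/mL). Greenhouse; randomized complete block, three replicates; % control = 100×[(A−B)/A] from infected leaf area versus Tween 20/1% DMSO controls.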

[16] = tested on: Botrytis cinerea; test: Antifungal activity against Botryotinia fuckeliana infected in compound pre-treated tomato plant seedlings assessed as tomato gray mold disease control efficacy at 11 ug/mL measured 3 days post fungus inoculation under greenhouse conditions
In short: (§9)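 Tomato seedlings were sprayed to runoff with compound in 1% Tween 20 containing 1% DMSO; controls got Tween 20 with 1% DMSO. After 24 h, second-leaf-stage plants were sprayed with B. cinerea spores (10^6/mL) and kept dark at 20 C, 100% RH. Infected leaf area was scored 3 days post-inoculation. Three replicates in randomized complete blocks; % control = 100 × (A−B)/A against the Tween-only control.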

[17] = tested on: Rhizoctonia solani; test: Antifungal activity against Rhizoctonia solani after 48 to 72 hr by agar dilution method; in short: as §7
[18] = tested on: Phytophthora infestans; test: Antifungal activity against Phytophthora infestans infected compound pre-treated tomato plant seedlings assessed as tomato late blight disease control efficacy at 11 ug/mL measured after 2 days under greenhouse conditions; in short: as §3
[19] = tested on: Corticium; test: Antifungal activity against Corticium sasaki infected compound pre-treated rice plant seedlings through soil application of fungus assessed as rice sheath blight disease control efficacy at 33 ug/mL under greenhouse conditions; in short: as §5
[20] = tested on: Candida albicans; test: Antifungal activity against Candida albicans ATCC 10231 after 48 to 72 hr by agar dilution method
[21] = tested on: Blumeria hordei; test: Antifungal activity against Blumeria graminis f. sp. hordei infected compound pre-treated barley plant seedlings assessed as barley powdery mildew disease control efficacy at 100 ug/mL under greenhouse conditions; in short: as §1
[22] = tested on: Blumeria hordei; test: Antifungal activity against Blumeria graminis f. sp. hordei infected compound pre-treated barley plant seedlings assessed as barley powdery mildew disease control efficacy at 33 ug/mL under greenhouse conditions; in short: as §4
[23] = tested on: Pyricularia grisea; test: Antifungal activity against Magnaporthe grisea infected compound pre-treated rice plant seedlings assessed as rice blast disease control efficacy at 11 ug/mL under greenhouse conditions; in short: as §8
[24] = tested on: Colletotrichum lagenaria; test: Antifungal activity against Colletotrichum lagenaria after 48 to 72 hr by agar dilution method; in short: as §7
[25] = tested on: Botrytis cinerea; test: Antifungal activity against Botryotinia fuckeliana infected in compound pre-treated tomato plant seedlings assessed as tomato gray mold disease control efficacy at 33 ug/mL measured 3 days post fungus inoculation under greenhouse conditions; in short: as §9
[26] = tested on: Globisporangium ultimum; test: Antifungal activity against Pythium ultimum after 48 to 72 hr by agar dilution method; in short: as §7
[27] = tested on: Phytophthora infestans; test: Antifungal activity against Phytophthora infestans infected compound pre-treated tomato plant seedlings assessed as tomato late blight disease control efficacy at 33 ug/mL measured after 2 days under greenhouse conditions; in short: as §3
[28] = tested on: Puccinia recondita; test: Antifungal activity against Puccinia recondita infected compound pre-treated wheat plant seedlings assessed as wheat leaf rust disease control efficacy at 33 ug/mL under greenhouse conditions; in short: as §4
[29] = tested on: Botrytis cinerea; test: Antifungal activity against Botryotinia fuckeliana after 48 to 72 hr by agar dilution method; in short: as §7
[30] = tested on: Candida albicans; test: Antifungal activity against Candida albicans isolate A207 after 48 to 72 hr by agar dilution method
[31] = tested on: Corticium; test: Antifungal activity against Corticium sasaki infected compound pre-treated rice plant seedlings through soil application of fungus assessed as rice sheath blight disease control efficacy at 100 ug/mL under greenhouse conditions; in short: as §5
[32] = tested on: Puccinia recondita; test: Antifungal activity against Puccinia recondita infected compound pre-treated wheat plant seedlings assessed as wheat leaf rust disease control efficacy at 100 ug/mL under greenhouse conditions; in short: as §4
[33] = tested on: Pyricularia grisea; test: Antifungal activity against Magnaporthe grisea infected compound pre-treated rice plant seedlings assessed as rice blast disease control efficacy at 100 ug/mL under greenhouse conditions; in short: as §8
[34] = tested on: Fusarium oxysporum; test: Antifungal activity against Fusarium oxysporum after 48 to 72 hr by agar dilution method; in short: as §7
[35] = tested on: Phytophthora infestans; test: Antifungal activity against Phytophthora infestans after 48 to 72 hr by agar dilution method; in short: as §6
[36] = tested on: Puccinia recondita; test: Antifungal activity against Puccinia recondita infected compound pre-treated wheat plant seedlings assessed as wheat leaf rust disease control efficacy at 11 ug/mL under greenhouse conditions; in short: as §4
[37] = tested on: Pichia kudriavzevii; test: Antifungal activity against Pichia kudriavzevii ATCC 42720 after 48 to 72 hr by agar dilution method
[38] = tested on: Botrytis cinerea; test: Antifungal activity against Botryotinia fuckeliana infected in compound pre-treated tomato plant seedlings assessed as tomato gray mold disease control efficacy at 100 ug/mL measured 3 days post fungus inoculation under greenhouse conditions; in short: as §9
[39] = tested on: Cryptococcus neoformans; test: Antifungal activity against Cryptococcus neoformans ATCC 36556 after 48 to 72 hr […]
[40] = tested on: Blumeria hordei; test: Antifungal activity against Blumeria graminis f. sp. hordei infected compound pre-treated barley plant seedlings assessed as barley powdery mildew disease control efficacy at 1 ug/mL under greenhouse conditions; in short: as §1
[41] = tested on: Phytophthora infestans; test: Antifungal activity against Phytophthora infestans infected compound pre-treated tomato plant seedlings assessed as tomato late blight disease control efficacy at 10 ug/mL measured after 2 days under greenhouse conditions; in short: as §3
[42] = tested on: Phytophthora infestans; test: Antifungal activity against Phytophthora infestans infected compound pre-treated tomato plant seedlings assessed as tomato late blight disease control efficacy at 2 ug/mL measured after 2 days under greenhouse conditions; in short: as §3

SMILES: CC1=C(C(=O)Nc2ccccc2)SCCO1 [CARBOXIN]
- Efficacy [1]: 43%
- Efficacy [2]: 100%

SMILES: OCC1=C[C@H](N[C@H]2C[C@H](CO)[C@@H](O[C@@H]3O[C@H](CO)[C@@H](O)[C@H](O)[C@H]3O)[C@H](O)[C@H]2O)[C@H](O)[C@@H](O)[C@@H]1O [VALIDAMYCIN]
- Efficacy [3]: 100%
- Efficacy [4]: 75%

SMILES: N#Cc1c(Cl)c(Cl)c(Cl)c(C#N)c1Cl [CHLOROTHALONIL]
- Efficacy [5]: 100%
- Efficacy [6]: 94%

SMILES: N#Cc1c[nH]cc1-c1cccc2c1OC(F)(F)O2 [FLUDIOXONIL]
- Efficacy [7]: 100%
- Efficacy [8]: 82%

SMILES: C/C=C(\C)C(=O)OC[C@]1(O)[C@H]2C[C@H]2[C@]2(C)[C@@H]3CC4=C5[C@H](/C(=C(/C)C(=O)OC)C(=O)[C@H](O)[C@@]5(C)[C@@H]5C[C@H]45)[C@@]34OC(=O)C(COC(C)=O)=C4C[C@@H]12
- MIC [9]: 128 µg/mL (≈ 189 µM)
- Efficacy [5]: 93%
- MIC [10]: > 128 µg/mL
- Efficacy [11]: 0%
- Efficacy [12]: 50%
- MIC [13]: 4 µg/mL (≈ 5.91 µM)
- MIC [14]: 8 µg/mL (≈ 11.8 µM)
- Efficacy [15]: 50%
- Efficacy [16]: 7.2%
- MIC [17]: 16 µg/mL (≈ 23.6 µM)
- Efficacy [18]: 29%
- Efficacy [19]: 50%
- MIC [20]: 64 µg/mL (≈ 94.6 µM)
- Efficacy [21]: 17%
- Efficacy [22]: 0%
- Efficacy [23]: 67%
- MIC [24]: 8 µg/mL (≈ 11.8 µM)
- Efficacy [25]: 14%
- MIC [26]: 1 µg/mL (≈ 1.48 µM)
- Efficacy [27]: 91%
- Efficacy [28]: 87%
- MIC [29]: 8 µg/mL (≈ 11.8 µM)
- MIC [30]: 8 µg/mL (≈ 11.8 µM)
- Efficacy [31]: 69%
- Efficacy [32]: 100%
- Efficacy [33]: 72%
- MIC [34]: 16 µg/mL (≈ 23.6 µM)
- MIC [35]: 32 µg/mL (≈ 47.3 µM)
- Efficacy [36]: 80%
- MIC [37]: 128 µg/mL (≈ 189 µM)
- Efficacy [38]: 36%
- MIC [39]: 16 µg/mL (≈ 23.6 µM)

SMILES: CCCCNC(=O)n1c(NC(=O)OC)nc2ccccc21 [BENOMYL]
- Efficacy [40]: 90%
- Efficacy [21]: 100%

SMILES: COc1ccc(C(=CC(=O)N2CCOCC2)c2ccc(Cl)cc2)cc1OC [DIMETHOMORPH]
- Efficacy [41]: 100%
- Efficacy [42]: 64%

— ChEMBL document CHEMBL3045045, “Antifungal activity of CHE-23C, a dimeric sesquiterpene from Chloranthus henryi” (2009)
